Screens as filed in PubChem.
PfM18AAP inh: blocks P. falciparum M18 aspartyl aminopeptidase; recombinant PfM18AAP, H-Glu-NHMec fluorogenic cleavage; 1.2% of 290,000 active; inhibition, % at 7.35 µM;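 active = inhibition above the campaign mean inhibition over all tested compounds plus 3 SD, cut at about 28% in these data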;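 also: 0% = plate median of test compound wells and 100% = 2 mM ZnCl2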
CendR NRP1 mod: alters CendR peptide binding to human NRP-1; O14786; FAM-RPARPAR peptide binding to NRP-1, fluorescence polarization; inhibition, % at 25 µM; 0.85% of 360,000 active;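 active = inhibition or corrected inhibition above about 18%, plus a signal ratio from 0.5 to 1.5, limit read from the data, passing the limit was not always enough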
Lipid droplet: modulators of hepatic lipid droplet formation. AML12 mouse hepatocytes, oleate lipid droplets, BODIPY imaging. inhibition, % at 6.5 µM. 0.4% of 240,000 active. AID 1656;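 active = lipid droplet intensity inhibited by at least 50%, with more than 500 cells counted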
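Assay system: AML12 mouse liver cells | Compound: 6.5 µM single-point dosing | Schedule: Overnight exposure | Technique: Fluorescence imaging, 20x objective, two fields per well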
HGIII-sPLA2 inh: Blocks human group III sPLA2 activity; Q9NZ20; QFRET BODIPY PC-A2 liposome hydrolysis, fluorescence; inhibition, % at 12.2 µM; 0.56% of 370,000 active; AID 743126;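 active = inhibition above mean plus 3 SD of compounds lying within the high and low control bounds, cut at about 19% in these data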;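 also: 0% = median of test compound wells and 100% = no enzyme DMSO wells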
Target sequence (Q9NZ20 whole entry, looked up): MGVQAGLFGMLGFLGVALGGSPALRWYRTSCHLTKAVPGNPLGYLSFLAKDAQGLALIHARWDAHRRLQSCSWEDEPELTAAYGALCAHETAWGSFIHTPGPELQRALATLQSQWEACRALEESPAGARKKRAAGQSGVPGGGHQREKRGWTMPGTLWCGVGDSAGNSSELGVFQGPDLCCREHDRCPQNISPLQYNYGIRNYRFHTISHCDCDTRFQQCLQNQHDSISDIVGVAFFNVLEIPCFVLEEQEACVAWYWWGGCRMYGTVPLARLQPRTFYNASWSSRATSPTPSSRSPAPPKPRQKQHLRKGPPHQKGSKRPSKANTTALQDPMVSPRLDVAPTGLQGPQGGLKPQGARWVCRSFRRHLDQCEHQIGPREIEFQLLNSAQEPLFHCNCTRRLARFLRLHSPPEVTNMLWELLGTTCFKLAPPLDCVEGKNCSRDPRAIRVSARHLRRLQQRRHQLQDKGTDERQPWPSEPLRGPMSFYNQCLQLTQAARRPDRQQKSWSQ
Arrestin-AP2 inh: human beta-arrestin and AP2 interaction inhibition; FITC-arrestin peptide / GST-AP2 beads, flow cytometry; AP2 beta2 appendage carries R879A mutation; inhibition, % at 10 µM; 0.31% of 340,000 active;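 active = inhibition above a set limit, near 3 SD of compounds lacking own fluorescence, cut at about 54% in these data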;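 also: plate controls were DMSO wells for no effect and 5 µM unlabelled arrestin peptide for full effect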
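System: GST-AP2 R879A bound to glutathione beads, E. coli-expressed. Also added: 50 nM FITC-arrestin peptide. Schedule: compound with beads 12 min RT, then probe 1 h RT. Signal: bead flow cytometry, FITC channel. Read-out basis: percent response.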
HTR2A ag: agonists of mouse serotonin 5-HT2A receptor (HTR2A). P35363. CHO-K1 mHTR2A beta-arrestin complementation, luminescence; percent of 30 µM serotonin response. activation, % at 7.6 µM. 0.66% of 360,000 active;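 active = activation above a run cutoff, the mean activation of all tested compounds plus 3 SD, cut at about 14% in these data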;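 also: 0% = plate median of compound wells and 100% = 30 µM serotonin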
Lipid drop inh: hepatic lipid droplet formation inhibition, confirmed; AML12 mouse hepatocytes, BODIPY lipid droplet imaging; droplets induced with 100 µM oleic acid; inhibition, % at 5.2 µM; AID 463183; shares compounds with Lipid droplet; 65% of 870 active;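 active = inhibition of lipid droplet metric at least 50%, with more than 300 cells in each of four replicates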;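 also: plate controls were DMSO with oleic acid for no effect and 5 µM Triacsin-C for full effect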
AML12 cytotox: toxic to AML12 mouse hepatocytes in counter-screen; shares compounds with Lipid droplet; 3% of 870 active; z-score at 5 µM; DAPI nuclear morphology cytotoxicity imaging; stronger effect = higher value; cells fed 100 µM oleate overnight; in the data active = z-score above about 6.3;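 also: compound exposure lasted overnight at 37 °C before fixation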
AML12 tox conf: AML12 hepatocyte cytotoxicity, confirmed; shares compounds with Lipid droplet; AML12 mouse hepatocyte viability, ATP luminescence; cells loaded with 100 µM oleic acid; cytotoxicity, % at 50 µM; 530 tested, under 10 active; AID 463219;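 active = cytotoxicity above 50% in each of four replicates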;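 also: compound exposure lasted overnight at 37 °C before the ATP read; 0% = DMSO-treated cells and 100% = wells with no cells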
* hit, by the source's call; . = not tested or not shown; ! = repeats disagree. This is a sample that favours compounds with a hit; in the whole collection about 3.3% have one here.

SMILES	PfM18AAP inh	CendR NRP1 mod	Lipid droplet	HGIII-sPLA2 inh	Arrestin-AP2 inh	HTR2A ag	Lipid drop inh	AML12 cytotox	AML12 tox conf
Cc1ccccc1C(=O)NC1CCN(Cc2nnnn2C(C)(C)C)CC1	-6	3	-37	8	-26	0	.	.	.
CCC(C(=O)NCCc1ccccc1OC)n1nc(C)c2c(C)n(-c3ccccc3)nc2c1=O (stereo not given)	4	-1	57*	5	1	1	82*	-0.72	14
CC(C)(C)c1ccc(C(=O)NCCC(=O)N2CCCC2)cc1	3	-2	6	1	9	6	.	.	.
CCOc1ccc(CCNC(=O)c2cc(-c3ccccc3)c(N3CCOCC3)s2)cc1	.	-6	.	-3	-4	0	.	.	.
CCn1cc([N+](=O)[O-])c(C(=O)N2N=C(c3ccc4ccccc4c3)CC2c2cc(Br)ccc2O)n1 (stereo not given)	1	-14	89*	.	13	3	77*	-1.5	11
Cc1csc(=O)n1CC(=O)OCC(=O)NNC(=O)c1ccccc1	-4	15	10	6	-6	-3	.	.	.
O[C@H](COc1cccc(F)c1)CN1CCC(C(O)(c2ccccc2)c2ccccc2)CC1	.	.	.	-20	.	.	.	.	.
Cc1ccccc1S(=O)(=O)NC(=O)C1(C)CCN1C(=O)Cc1ccc(C(C)(C)C)cc1 (stereo not given)	.	2	.	-11	.	2	.	.	.
CCOc1ccc(CCNC(=O)COC(=O)c2cc([N+](=O)[O-])ccc2N2CCOCC2)cc1OCC	-12	15	68*	-2	5	0	103*	-0.41	18
O=C(Nc1ccccc1)Nc1ccc2ocnc2c1	0	5	.	-4	18	1	.	.	.
CCOc1ccccc1-c1cc(C(=O)N/N=C/c2ccc(O)c(OC)c2)c2ccccc2n1	8	-2	50*	-17	29	-6	72*	0.3	30
CC(C)c1cc(C(=O)Nc2cc(Cl)ccc2O)no1	5	-8	.	-16	26	4	.	.	.
Cc1cccc(C(=O)Nc2c(-c3ccccc3)nc3ncccn23)c1	.	.	.	-1	.	.	.	.	.
O=C(NCc1ccco1)c1ccc(Cn2c(=O)c3ccccc3n(Cc3ccc(Cl)cc3)c2=O)cc1	-7	-12	56*	-8	24	-5	48	-0.48	.
CCOc1ccc(C2=Nc3ccc(Br)cc3C(c3ccc(N4CCOCC4)cc3)=NN2)cc1	-1	9	62*	0	2	-2	23	-0.046	.
CS(=O)(=O)N1CCN(C(=O)c2cc(-c3cccnc3)nc3ccc(Cl)cc23)CC1	3	-5	-1	3	0	2	.	.	.
Cc1ccc2cc(/C=N/NC(=O)[C@H]3C[C@@H]3c3ccccc3)c(Cl)nc2c1	-6	-2	75*	2	2	-4	50	0.51	-1
COC(=O)C1=C(C)Nc2ncnn2C1c1ccccn1 (stereo not given)	1	3	1	0	9	6	.	.	.
COC(=O)c1ccccc1NC(=O)c1cccc(NC(=O)c2ccc(Br)o2)c1C	5	8	62*	-11	3	-2	96*	0.025	12
COc1ccc(N=C2C(=Nc3ccc(OC)cc3)N(c3ccc(N(C)C)cc3)C(=S)N2c2ccc(OC)cc2)cc1	-9	26*	65*	0	20	2	15	1.8	.
C[C@@H]1C=CCCO[C@]12C(=O)N(Cc1ccc(Br)cc1)c1cccc(Br)c12	.	.	.	-6	.	.	.	.	.
CCn1cc(C(=O)NCc2ccc(Cl)cc2)c(=O)c2cc(S(=O)(=O)N(C)C)ccc21	-7	11	62*	1	-2	8	45	-0.85	19
O=C(NN=Cc1ccc2c(c1)OCO2)NN=Cc1ccc2c(c1)OCO2	.	17	.	-4	33	4	.	.	.
CC1CCCN(C2=C(NS(=O)(=O)c3ccc(Br)cc3)C(=O)c3ccccc3C2=O)C1 (stereo not given)	15	11	50*	8	-5	11	112*	-1.2	23
Cc1ccc(OCCC(=O)OCC(=O)NCc2ccccc2)cc1	.	-4	.	1	6	-8	.	.	.
SMILES	PfM18AAP inh	CendR NRP1 mod	Lipid droplet	HGIII-sPLA2 inh	Arrestin-AP2 inh	HTR2A ag	Lipid drop inh	AML12 cytotox	AML12 tox conf
CCc1ccc(NC(=O)CSc2nc3ccccc3nc2N2CCCC2)cc1	2	5	74*	-5	14	5	101*	0.98	1
CCOC(=O)C1CCN(C(=O)C2(NC(=O)Nc3ccccc3Cl)CCCCC2)CC1	-6	-4	73*	-1	0	5	101*	0.094	11
COc1ccccc1N1CCN(C(=O)COc2ccc(S(=O)(=O)NC(C)(C)C)cc2)CC1	-5	.	64*	.	.	.	85*	-0.12	.
CC(C)n1c(O)c(N=NC(=O)C2COc3ccccc3O2)c2ccccc21 (stereo not given)	2	13	52*	8	-13	-2	-1	-1.1	.
CCOc1ccc2nc(NC(=O)CSc3nc4ccccc4c(=O)n3Cc3ccco3)sc2c1	-11	-1	57*	-6	25	12	106*	-0.69	14
C=CCOc1ccc(/C=N/NC(=O)c2cc3c(OC)cc(OC)cc3[nH]2)cc1	-3	1	56*	-31	19	2	51	2.3	.
CC(Sc1nc(NCc2ccccc2)nc(N2CCOCC2)n1)C(=O)Nc1ccccc1 (stereo not given)	1	11	59*	-13	-5	-5	99*	0.81	10
COc1cc(NC(=O)CNC(=O)Cn2cnc3sc(C)c(C)c3c2=O)cc(OC)c1OC	.	4	.	-2	.	0	.	.	.
CC1CCCN(C(=O)c2ccc3c(c2NCCO)C(=O)c2ccccc2C3=O)C1 (stereo not given)	0	19*	54*	17	-7	-1	105*	-0.19	33
Cc1ccc(Cn2nc(C)c(NC(=O)C3(C)CC3(Br)Br)c2C)cc1 (stereo not given)	-18	-5	64*	-4	-1	1	68*	0.89	16
Cc1cccn2c(=O)c3cc(C(=O)NC4CCCC4)sc3nc12	4	1	2	5	48	1	.	.	.
Cc1ccc2c(c1)c1ccc3c(c1n2C)C(=O)C=CC3=O	3	-38	11	12	48	-2	.	.	.
